Screening data from PubChem.
The entries come from a sample that favours hits as a whole.
G6PDH counter: inhibits Leuconostoc G6PDH, flagging false hits in G6PDH-based assays. Purified L. mesenteroides G6PDH, diaphorase/resazurin coupled fluorescence, 45 min. inhibition, % at 5 µM. 0.12% of 200,000 active. AID 1020
Diaph inh CS: inhibits diaphorase or chemically oxidizes, flagging diaphorase assay artifacts. diaphorase resazurin-to-resorufin fluorescence, NADH, 16 min; bacterial (C. kluyveri) enzyme, not human. inhibition, % at 20 µM. 0.69% of 190,000 active. AID 1217;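 active means primary screen inhibition at 20 µM above a set limit, cut at about 50% in these data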;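 further: plate controls were DMSO with full reaction for no effect and wells lacking NADH for full effect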
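controls = No-NADH positive control and DMSO neutral control | system = Clostridium kluyveri diaphorase enzyme | timing = reaction incubation of 16 min at room temperature | signal = resorufin fluorescence 544/590 nm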
Redox H2O2 prof: compounds producing H2O2 with reducing agent – biochemical, NIH compound library profiling, artefact control for MLSCN library redox annotation, primary screen; DTT-dependent redox cycling H2O2, phenol red/HRP absorbance; 100% = 100 µM peroxide control, 0% = buffer; activation, % at 10 µM; 0.03% of 200,000 active; AID 878;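 active means activation of at least 50% relative to the plate's high and low controls in the primary single-dose screen; inactive means activation below 50%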;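 further: compound incubated with DTT at 0.8 mM final as the reducing agent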
Diaph act CS: diaphorase activation or chemical reduction counter-screen. 0.005% of 190,000 active. activation factor at 20 µM. AID 1229. Diaphorase/resazurin coupled assay, resorufin fluorescence, 16 min; stronger effect = higher value; 1 = vehicle wells, 0 = NADH-free wells;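 active means diaphorase activity raised at least twofold by the compound at 20 µM; inactive means activation factor below 2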
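Material: purified diaphorase enzyme from Clostridium kluyveri / Medium: HEPES pH 7.4 buffer with MgCl2 and Tween 20 / Schedule: enzyme reaction of 16 min at room temperature / Measured by: resorufin fluorescence, excitation 544 nm, emission 590 nm / Evaluation: rise in resorufin formation, marking diaphorase activation or chemical reduction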
PfG6PD inh: PfG6PD (Plasmodium falciparum) enzyme inhibition | AID 504690 | PfGluPho enzyme, NADPH resazurin-diaphorase fluorescence | inhibition, % at 20 µM | 0.78% of 350,000 active;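 active means inhibition reaching at least a set limit at 20 µM in the primary screen, cut at about 59% in these data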;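 further: 0% = DMSO wells with substrate and 100% = DMSO wells lacking glucose-6-phosphate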
Lmaj promast: Leishmania major promastigote growth inhibition. inhibition, % at 10 µM. Leishmania major promastigotes, resazurin fluorescence viability. AID 1063. 9% of 200,000 active;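 further: promastigotes grown with compound for 44 hours at 28 °C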
An asterisk follows results filed as active; x = not tested or not shown. Unless noted, no stated cut-off is given here; in the data, active means inhibition above about 50%; inactive means the rest.

SMILES | G6PDH counter | Diaph inh CS | Redox H2O2 prof | Diaph act CS | PfG6PD inh | Lmaj promast
Cc1cc(C)n2c(SCC(=O)Nc3ccc(F)cc3)nnc2n1 | x | x | x | x | 42 | x
O=C(Nc1nc2ccc(Cl)cc2s1)c1ccc(N2CCCCC2)c([N+](=O)[O-])c1 | 16 | 1 | 0 | 1 | 5 | 9
Cc1ccc(C)c(NC(=O)c2cc[n+](C)cc2)c1 | x | x | x | x | 2 | x
COc1ccc(/C=C/C(=O)Nc2cccc(C(C)=O)c2)cc1 | -5 | 4 | 0 | 1 | 53 | 85*
O=C(CCC1CCCC1)N1CCC(N2CCCCCC2)CC1 | -1 | 3 | -1 | 1 | 6 | 91*
O=C(COc1ccccc1[N+](=O)[O-])N/N=C/c1ccc(O)c([N+](=O)[O-])c1 | 8 | -2 | -1 | 1 | 5 | 0
N#Cc1c(N)sc(=S)c2c1CCN(Cc1ccccc1)C2 | -45 | 82* | x | 0.2 | x | x
CC(Nc1nc(-c2ccccc2)nc2ccccc12)c1ccccc1 (centres undefined) | -1 | 16 | -1 | 0.8 | 24 | 98*
COc1ccc(OC)c(/C(O)=C/C(=O)C(=O)Nc2ccccc2OC)c1 | 22 | 11 | 0 | 0.9 | -18 | 96*
C#CCOCCOCCOCCNc1nc(N2CCN(C(=O)CCCCCCCCCCNC(=O)[C@H]([C@@H](C)CC)n3cc(CCCCCN)nn3)CC2)nc(N2CCN(C(=O)CCCCCCCCCCNC(=O)[C@H](CO)n3cc(CCCCCN)nn3)CC2)n1 | x | x | x | x | 61* | x
Cc1cnc(C(=O)OCc2csc(CC(=O)Nc3ccccc3C)n2)cn1 | x | x | x | x | -11 | x
C/C(=N\NC(=O)Cc1c[nH]c2ccccc12)c1ccc2ccccc2c1 | 1 | 36 | -2 | 0.6 | 10 | 55*
Cc1ccc(N2CCN(S(=O)(=O)c3ccc(C)cc3)CC2)cc1 | x | x | x | x | -7 | x
COc1cc(/C=C(\C#N)c2nc3ccccc3s2)cc([N+](=O)[O-])c1O | 6 | 85* | 0 | 0.1 | -9 | 0
O=C1Nc2cc(C(=O)NCCN3CCCCCC3)ccc2S/C1=C\c1ccccc1 | x | x | x | x | 89* | x
Cc1[nH]nc2c1C(c1ccc(-c3ccccc3C#N)o1)C(C#N)=C(N)O2 (centres undefined) | 6 | 28 | 0 | 0.7 | 1 | 100*
O=C(NC(=S)N(CCCCO)C1CCCCC1)c1sc2ccccc2c1Cl | 8 | 72* | -4 | 0.3 | 20 | 92*
Cc1ccc(C)c(NC(=O)CSc2nc3ccc(N4C(=O)c5ccccc5C4=O)cc3s2)c1 | 4 | 0 | 0 | 1 | -1 | 99*
CN(C)CCNc1ncnc2c1cnn2-c1ccc(Cl)cc1 | -3 | 6 | -1 | 0.9 | -11 | 98*
Cc1ccc(-c2nc3cccnc3o2)cc1NC(=O)COc1ccc(Cl)cc1C | 6 | 4 | 2 | 1 | -9 | 94*
NC(=O)c1ccc(NC(=O)COC(=O)/C=C/c2cn(-c3ccccc3)nc2-c2cccnc2)cc1 | 4 | 9 | x | 0.9 | -16 | 51*
CC1=C(C)CC2(SC1)C(=O)N(c1ccccc1)N=C2N (centres undefined) | 6 | 8 | 0 | 0.9 | -9 | 3
O=C(c1cc(Br)c[nH]1)N1CCSCC1 | x | x | x | x | -6 | x
C=CCNCCOc1ccc(C)cc1[N+](=O)[O-] | 9 | 16 | -1 | 0.8 | -6 | -6
Cc1ccc(CNC(=O)C2CCCN(C(=O)N(C)C)C2)cc1 (centres undefined) | -2 | 12 | 0 | 0.9 | -18 | 86*
C=CCOc1cccc(C2C(C(=O)c3cc4ccccc4o3)=C(O)C(=O)N2c2cc(C)on2)c1 (centres undefined) | x | x | x | x | -13 | x
O=C(Nc1ccc2c(c1)CN(Cc1ccccc1O)CC2)C1CCCO1 (centres undefined) | x | x | x | x | 7 | x
CCOC(=O)CSc1ccc(-c2nc3ccccc3[nH]2)cn1 | -6 | 11 | -2 | 0.9 | 4 | 17
COc1ccc(N=C2SC(CC(=O)Nc3ccccc3)C(=O)N2Cc2ccccn2)cc1 (centres undefined) | 16 | 18 | -2 | 0.8 | 7 | 38
